Test results from ChEMBL document CHEMBL1158857, “New steroidal alkaloids from Buxus longifolia” (1997).

How the values were obtained:
Salmonella typhi [1] = assay: (§1) Antibacterial activity against Salmonella typhi assessed per 100 uL of nutrient broth after 24 hrs by tube broth dilution method; assay type: functional, Salmonella enterica subsp. enterica serovar Typhi
How it was run: (§2)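 Tube broth dilution in nutrient broth against sensitive Salmonella typhi: 0.1 mL culture (10^4-10^6 cells/mL) was added to tubes holding 1 mL of test sample at different concentrations plus 1 mL nutrient broth. Tubes were incubated 24 h at 37 °C, growth inhibition was observed, and MIC was recorded. Ampicillin was run the same way as the standard.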

Escherichia coli [2] = assay: Antibacterial activity against Escherichia coli at 100 ug/100 uL after 24 hrs by tube broth dilution method; assay type: functional
Pseudomonas aeruginosa [3] = assay: Antibacterial activity against Pseudomonas aeruginosa at 100 ug/100 uL after 24 hrs by tube broth dilution method; assay type: functional
Pseudomonas aeruginosa [4] = assay: Antibacterial activity against Pseudomonas aeruginosa assessed per 100 uL of nutrient broth after 24 hrs by tube broth dilution method; assay type: functional
How it was run: (§3)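 Tube broth dilution in nutrient broth. Sensitive bacterial culture (0.1 mL of 10^4-10^6 cells/mL) added to tubes holding 1 mL test sample at different concentrations plus 1 mL nutrient broth. Incubated 24 h at 37 °C, then growth inhibition scored visually. Ampicillin run the same way as reference. Minimum inhibitory concentration taken from the dilution series.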

Shigella flexneri [5] = assay: Antibacterial activity against Shigella flexneri at 200 ug/100 uL after 24 hrs by tube broth dilution method; assay type: functional
Pseudomonas aeruginosa [6] = assay: Antibacterial activity against Pseudomonas aeruginosa at 200 ug/100 uL after 24 hrs by tube broth dilution method; assay type: functional
Shigella flexneri [7] = assay: Antibacterial activity against Shigella flexneri at 100 ug/100 uL after 24 hrs by tube broth dilution method; assay type: functional
Escherichia coli [8] = assay: Antibacterial activity against Escherichia coli at 200 ug/100 uL after 24 hrs by tube broth dilution method; assay type: functional
Salmonella typhi [9] = assay: as §1; assay type: functional, Salmonella enterica subsp. enterica serovar Typhi; how it was run: as §2; remark: listed apart in the source
Salmonella typhi [10] = assay: Antibacterial activity against Salmonella typhi at 200 ug/100 uL after 24 hrs by tube broth dilution method; assay type: functional, Salmonella enterica subsp. enterica serovar Typhi; set-up: unit not given here
Salmonella typhi [11] = assay: Antibacterial activity against Salmonella typhi at 100 ug/100 uL after 24 hrs by tube broth dilution method; assay type: functional, Salmonella enterica subsp. enterica serovar Typhi; set-up: unit not given here
Escherichia coli [12] = assay: Antibacterial activity against Escherichia coli assessed per 100 uL of nutrient broth after 24 hrs by tube broth dilution method; assay type: functional; how it was run: as §3

## CC1(C)S[C@@H]2[C@H](NC(=O)[C@H](N)c3ccccc3)C(=O)N2[C@H]1C(=O)O [AMPICILLIN]
Salmonella typhi [1]
  MIC: 30 µg
Escherichia coli [2]
  inhibition zone (IZ): 11 mm
Pseudomonas aeruginosa [3]
  inhibition zone (IZ): 11 mm
Pseudomonas aeruginosa [4]
  MIC: 40 µg
Shigella flexneri [5]
  inhibition zone (IZ): 11 mm
Pseudomonas aeruginosa [6]
  inhibition zone (IZ): 11 mm
Shigella flexneri [7]
  inhibition zone (IZ): 11 mm
Escherichia coli [8]
  inhibition zone (IZ): 12 mm
Salmonella typhi [9]
  MIC: 30 µg

## CC(=O)O[C@@H]1C[C@@]2(C)[C@@H]3C[C@@H]4OC[C@]5(C)[C@@H](NC(=O)c6ccccc6)CCC(=CC3=CC[C@]2(C)[C@H]1[C@H](C)N(C)C)[C@@H]45 [CYCLOBUXEINE F]
Salmonella typhi [1]
  MIC: 100 µg
Pseudomonas aeruginosa [3]
  inhibition zone (IZ): 6 mm
Salmonella typhi [10]
  inhibition zone (IZ): 8
Pseudomonas aeruginosa [4]
  MIC: 10 µg
Shigella flexneri [5]
  inhibition zone (IZ): 7 mm
Salmonella typhi [11]
  inhibition zone (IZ): 7
Pseudomonas aeruginosa [6]
  inhibition zone (IZ): 8 mm
Shigella flexneri [7]
  inhibition zone (IZ): 7 mm
Salmonella typhi [9]
  MIC: 100 µg

## CN[C@@H](C)[C@H]1[C@H](O)C[C@@]2(C)[C@@H]3CC[C@H]4C(C)(C)[C@@H](N(C)C)C=C[C@@]45C[C@@]35CC[C@]12C [BUXASAMARINE]
Salmonella typhi [1]
  MIC: 100 µg
Pseudomonas aeruginosa [3]
  inhibition zone (IZ): 7 mm
Salmonella typhi [10]
  inhibition zone (IZ): 8
Pseudomonas aeruginosa [4]
  MIC: 50 µg
Shigella flexneri [5]
  inhibition zone (IZ): 7 mm
Salmonella typhi [11]
  inhibition zone (IZ): 6
Pseudomonas aeruginosa [6]
  inhibition zone (IZ): 9 mm
Salmonella typhi [9]
  MIC: 150 µg

## C=C1[C@@H](N(C)C(C)=O)CC[C@]23C[C@]24CC[C@]2(C)[C@@H]([C@H](C)NC)CC[C@@]2(C)[C@@H]4CC[C@@H]13 [CYCLOBUXAMIDINE]
Salmonella typhi [1]
  MIC: 150 µg
Escherichia coli [12]
  MIC: 200 µg
Salmonella typhi [10]
  inhibition zone (IZ): 6
Salmonella typhi [11]
  inhibition zone (IZ): 6
Escherichia coli [8]
  inhibition zone (IZ): 6 mm
